Assay results from ChEMBL document CHEMBL1150578, “Potent antiviral potamogetonyde and potamogetonol, new furanoid labdane diterpenes from Potamogeton malaianus” (J Nat Prod, 2001).
Converted amounts (≈) assume the structure as drawn.

Columns and labels:
Human alphaherpesvirus 1 = test: Antiviral activity against HSV1 infected in african green monkey Vero cells after 72 hrs by SRB assay; format: functional, organism-based; conditions: Human alphaherpesvirus 1, Vero
Procedure, shortened: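 HSV-1 (30 PFU) added to wells with test samples (final 20–50 µg/mL), then Vero cells plated at 1 × 10^5 cells/mL. Vero cells grown in MEM with 10% heat-inactivated FBS and antibiotics. Incubated 72 h at 37 °C, 5% CO2. Cells then fixed and stained, and OD read at 510 nm. Acyclovir was the reference.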

[1] = Cytotoxicity against Spodoptera frugiperda Sf9 cells after 24 hrs by MTT assay; format: functional, cell-based; conditions: Sf9, 24 h
Procedure, shortened: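 Seeded 4 × 10^3 cells/well and left 48 h to attach. Exposed 24 h to 1:2 serial dilutions from 200 to 1.56 µg/mL (top dose in 1% DMSO) with penicillin/streptomycin. Then 24 h recovery in fresh medium. MTT 4 h, formazan dissolved in DMSO/glycine buffer pH 10.5, OD 570 nm. Four wells per point; IC50 by metabolic competence.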

[2] = Cytotoxicity against Aedes albopictus C6/36 cells after 24 hrs by MTT assay; format: functional, cell-based; conditions: C6/36, 24 h
Procedure, shortened: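 C6/36 cells in MEM with 10% FCS and 1.1 g/L Na2CO3, at 28 °C, antibiotic-free stock. Seeded 1.6 × 10^4 cells/well and left 48 h to attach. Exposed 24 h to 1:2 serial dilutions from 200 to 1.56 µg/mL (top dose in 1% DMSO) with penicillin/streptomycin. Then 24 h recovery in fresh medium. MTT 4 h, formazan dissolved in DMSO/glycine buffer pH 10.5, OD 570 nm. Four wells per point; IC50 by metabolic competence.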

[3] = system: Mycobacterium tuberculosis; test: Antimycobacterial activity against Mycobacterium tuberculosis H37Ra by microplate alamar blue assay; format: functional
KB = test: Cytotoxicity against human KB cells by SRB assay; format: functional, cell-based
[4] = Cytotoxicity against human BC cells by SRB assay; format: functional, cell-based
Vero = test: Cytotoxicity against african green monkey Vero cells by SRB assay; format: cell-based; conditions: Chlorocebus sabaeus

C=C1CC[C@@H]2[C@@]3(C)CCC[C@@]2(C(=O)OC3)[C@@H]1CC(=O)c1ccoc1
IC50 (Human alphaherpesvirus 1): > 20 µg/mL
IC50 [1]: 26 µg/mL (≈ 79.2 µM)
IC50 [2]: 72 µg/mL (≈ 219 µM)
MIC [3]: 100 µg/mL (≈ 304 µM)
IC50 (KB): > 20 µg/mL
IC50 [4]: > 20 µg/mL
IC50 (Vero): > 50 µg/mL

Nc1nc2c(ncn2COCCO)c(=O)[nH]1 [ACYCLOVIR]
IC50 (Human alphaherpesvirus 1): 2 µg/mL (≈ 8.88 µM)

Cc1c2ccncc2c(C)c2c1[nH]c1ccccc12 [ELLIPTECINE]
IC50 (KB): 0.1 µg/mL (≈ 0.406 µM)
IC50 [4]: 0.1 µg/mL (≈ 0.406 µM)
IC50 (Vero): 0.4 µg/mL (≈ 1.62 µM)

NNC(=O)c1ccncc1 [ISONIAZID]
MIC [3]: 0.04 µg/mL (≈ 0.292 µM)

NC[C@H]1O[C@H](O[C@H]2[C@H](O)[C@@H](O[C@H]3O[C@H](CO)[C@@H](O)[C@H](N)[C@H]3O)[C@H](N)C[C@@H]2N)[C@H](O)[C@@H](O)[C@@H]1O.O=S(=O)(O)O [KANAMYCIN SULFATE]
MIC [3]: 2 µg/mL

CO[C@@]12[C@H](COC(N)=O)C3=C(C(=O)C(C)=C(N)C3=O)N1C[C@@H]1N[C@@H]12 [MITOMYCIN]
IC50 [1]: 3 µg/mL (≈ 8.97 µM)
IC50 [2]: 3 µg/mL (≈ 8.97 µM)

C=C1CC[C@@H]2[C@@]3(C)CCC[C@@]2(C(=O)OC3)[C@@H]1CCc1ccoc1 [POTAMOGETONIN]
IC50 (Human alphaherpesvirus 1): > 20 µg/mL
IC50 [1]: 15 µg/mL (≈ 47.7 µM)
IC50 [2]: 22 µg/mL (≈ 70 µM)
MIC [3]: 100 µg/mL (≈ 318 µM)
IC50 (KB): > 20 µg/mL
IC50 [4]: > 20 µg/mL
IC50 (Vero): > 50 µg/mL

C=C1CC[C@@H]2[C@](C)(COC(C)=O)CCC[C@@]2(CO)[C@@H]1CCc1ccoc1 [POTAMOGETONOL]
IC50 (Human alphaherpesvirus 1): 3 µg/mL (≈ 8.32 µM)
IC50 [1]: 23 µg/mL (≈ 63.8 µM)
IC50 [2]: 43 µg/mL (≈ 119 µM)
MIC [3]: 50 µg/mL (≈ 139 µM)
IC50 (KB): > 20 µg/mL
IC50 [4]: > 20 µg/mL
IC50 (Vero): 28 µg/mL (≈ 77.7 µM)

C=C1CC[C@@H]2[C@](C)(COC(C)=O)CCC[C@@]2(C=O)[C@@H]1CCc1ccoc1 [POTAMOGETONYDE]
IC50 (Human alphaherpesvirus 1): 8 µg/mL (≈ 22.3 µM)
IC50 [1]: 11 µg/mL (≈ 30.7 µM)
IC50 [2]: 30 µg/mL (≈ 83.7 µM)
MIC [3]: 100 µg/mL (≈ 279 µM)
IC50 (KB): > 20 µg/mL
IC50 [4]: > 20 µg/mL
IC50 (Vero): 31 µg/mL (≈ 86.5 µM)
